Assay [1] has as its target Mitogen-activated protein kinase 8 (Homo sapiens) (UniProt P45983). As to the kind of experiment: Inhibition of JNK1 at 10 uM by HTRF assay relative to control. A digest of the protocol:
(§1)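 HTRF kinase assay, one panel of kinases. Inhibitor stock 50 µM in 100% DMSO; tested at 10 µM. ATP and substrate at final levels near Km. Final buffer: 50 mM Hepes/NaOH pH 7.4, 40 µM Na3VO4, 0.005% Tween-20, 1 mM DTT, MnCl2 or MgCl2 at kinase-dependent levels. Started by adding ATP/substrate. Reaction run at room temperature, time varied by kinase. Detection mix in 50 mM Hepes pH 7.4, 0.1% BSA, 150 mM KF, incubated ≥1 h at room temperature. Activity expressed as % of uninhibited control; n=2.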
Background: TR-FRET usually uses a lanthanide donor and a delayed reading to cut background.

Assay [2] has as its target T1, Tyrosine-protein kinase JAK3 (Homo sapiens) (UniProt P52333).
T1 sequence (whole entry): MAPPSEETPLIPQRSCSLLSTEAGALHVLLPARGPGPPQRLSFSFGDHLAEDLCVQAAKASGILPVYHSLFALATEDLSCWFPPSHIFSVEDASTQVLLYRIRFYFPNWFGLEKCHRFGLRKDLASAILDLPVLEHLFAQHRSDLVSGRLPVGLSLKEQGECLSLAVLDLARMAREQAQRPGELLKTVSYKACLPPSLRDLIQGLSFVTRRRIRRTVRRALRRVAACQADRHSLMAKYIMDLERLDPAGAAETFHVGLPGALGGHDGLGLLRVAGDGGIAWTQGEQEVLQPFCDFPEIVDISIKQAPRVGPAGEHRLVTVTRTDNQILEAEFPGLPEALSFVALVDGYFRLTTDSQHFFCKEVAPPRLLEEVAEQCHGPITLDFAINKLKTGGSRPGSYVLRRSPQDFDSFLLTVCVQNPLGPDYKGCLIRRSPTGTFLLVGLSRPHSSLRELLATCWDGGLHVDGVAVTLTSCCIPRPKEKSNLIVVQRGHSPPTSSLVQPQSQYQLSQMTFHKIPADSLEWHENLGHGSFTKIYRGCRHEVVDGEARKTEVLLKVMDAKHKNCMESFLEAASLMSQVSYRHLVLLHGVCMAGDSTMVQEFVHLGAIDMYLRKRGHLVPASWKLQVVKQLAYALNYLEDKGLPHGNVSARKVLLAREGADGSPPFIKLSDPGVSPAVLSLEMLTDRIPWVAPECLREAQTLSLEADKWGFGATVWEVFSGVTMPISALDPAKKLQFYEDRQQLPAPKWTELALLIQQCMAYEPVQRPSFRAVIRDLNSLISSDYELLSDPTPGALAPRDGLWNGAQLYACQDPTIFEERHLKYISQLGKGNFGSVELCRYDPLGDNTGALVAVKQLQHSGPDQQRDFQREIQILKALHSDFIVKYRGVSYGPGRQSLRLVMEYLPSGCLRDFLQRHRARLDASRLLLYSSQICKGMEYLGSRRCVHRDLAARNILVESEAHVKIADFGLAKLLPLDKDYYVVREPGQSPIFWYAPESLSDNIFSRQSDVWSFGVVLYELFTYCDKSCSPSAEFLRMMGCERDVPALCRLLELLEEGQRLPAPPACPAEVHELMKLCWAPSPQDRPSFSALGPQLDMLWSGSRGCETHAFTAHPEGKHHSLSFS
As to the kind of experiment: Inhibition of JAK3 at 10 uM by HTRF assay relative to control. Summed up: as §1

In assay [3] the target is T2, Inhibitor of nuclear factor kappa-B kinase subunit beta (Homo sapiens) (UniProt O14920).
T2 sequence (whole entry): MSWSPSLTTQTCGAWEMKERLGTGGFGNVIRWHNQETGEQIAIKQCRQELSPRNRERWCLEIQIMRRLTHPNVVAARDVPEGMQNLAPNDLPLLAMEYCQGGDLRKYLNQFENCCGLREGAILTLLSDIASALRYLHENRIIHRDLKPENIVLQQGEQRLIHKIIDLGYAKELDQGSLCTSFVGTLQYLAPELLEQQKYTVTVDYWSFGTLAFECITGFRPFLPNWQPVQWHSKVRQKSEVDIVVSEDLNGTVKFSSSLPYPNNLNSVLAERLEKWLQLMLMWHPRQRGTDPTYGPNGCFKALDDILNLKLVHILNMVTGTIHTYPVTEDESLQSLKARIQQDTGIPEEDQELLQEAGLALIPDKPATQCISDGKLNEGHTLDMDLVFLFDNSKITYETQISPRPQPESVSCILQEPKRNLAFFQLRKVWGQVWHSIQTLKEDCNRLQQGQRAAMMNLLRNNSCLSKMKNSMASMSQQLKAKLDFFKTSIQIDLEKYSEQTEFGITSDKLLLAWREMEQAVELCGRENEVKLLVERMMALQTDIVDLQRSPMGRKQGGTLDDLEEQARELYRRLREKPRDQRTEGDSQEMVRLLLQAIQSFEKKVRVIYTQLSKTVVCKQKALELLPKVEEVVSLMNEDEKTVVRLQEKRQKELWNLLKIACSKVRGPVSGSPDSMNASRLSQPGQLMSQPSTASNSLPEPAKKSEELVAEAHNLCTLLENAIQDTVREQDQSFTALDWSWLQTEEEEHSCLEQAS
As to the kind of experiment: Inhibition of IKK-beta at 10 uM by HTRF assay relative to control. A digest of the protocol: as §1

Assay [4] has as its target Rho-associated protein kinase 2 (Homo sapiens) (UniProt O75116). As to the kind of experiment: Inhibition of ROCK2 at 10 uM by HTRF assay relative to control. A digest of the protocol:
as §1

Assay [5] addresses Tyrosine-protein kinase Lck (Homo sapiens) (UniProt P06239). As to the kind of experiment: Inhibition of Lck at 10 uM by HTRF assay relative to control. Summed up: as §1
Assay [6] concerns the target Mitogen-activated protein kinase 14 (Homo sapiens) (UniProt Q16539). As to the kind of experiment: Inhibition of p38alpha at 10 uM by HTRF assay relative to control. A digest of the protocol:
as §1

Assay [7] has as its target Tyrosine-protein kinase Lyn (Homo sapiens) (UniProt P07948). As to the kind of experiment: Inhibition of Lyn at 10 uM by HTRF assay relative to control. A digest of the protocol:
as §1

Assay [8] deals with Epidermal growth factor receptor (Homo sapiens) (UniProt P00533). As to the kind of experiment: Inhibition of EGFR at 10 uM by HTRF assay relative to control. A digest of the protocol:
as §1

Assay [9] deals with Serine/threonine-protein kinase Chk2 (Homo sapiens) (UniProt O96017). As to the kind of experiment: Inhibition of CHK2 at 10 uM by HTRF assay relative to control. Summed up:
as §1

Assay [10] deals with Receptor-type tyrosine-protein kinase FLT3 (Homo sapiens) (UniProt P36888). As to the kind of experiment: Inhibition of FLT3 at 10 uM by HTRF assay relative to control. A digest of the protocol:
as §1

Sequence of Mitogen-activated protein kinase 8 (Homo sapiens) (P45983 whole entry): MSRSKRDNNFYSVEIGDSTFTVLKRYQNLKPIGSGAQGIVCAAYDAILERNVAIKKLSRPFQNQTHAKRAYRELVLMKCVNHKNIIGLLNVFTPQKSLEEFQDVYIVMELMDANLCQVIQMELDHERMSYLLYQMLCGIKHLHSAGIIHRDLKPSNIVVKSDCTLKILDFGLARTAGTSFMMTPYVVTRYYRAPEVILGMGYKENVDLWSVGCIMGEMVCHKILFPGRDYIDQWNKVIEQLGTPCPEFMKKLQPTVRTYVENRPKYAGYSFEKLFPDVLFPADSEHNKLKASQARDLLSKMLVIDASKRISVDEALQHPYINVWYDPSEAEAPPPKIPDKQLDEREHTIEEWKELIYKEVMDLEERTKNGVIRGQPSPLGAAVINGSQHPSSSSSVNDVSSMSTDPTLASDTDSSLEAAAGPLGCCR
Sequence of Mitogen-activated protein kinase 14 (Homo sapiens) (Q16539 whole entry): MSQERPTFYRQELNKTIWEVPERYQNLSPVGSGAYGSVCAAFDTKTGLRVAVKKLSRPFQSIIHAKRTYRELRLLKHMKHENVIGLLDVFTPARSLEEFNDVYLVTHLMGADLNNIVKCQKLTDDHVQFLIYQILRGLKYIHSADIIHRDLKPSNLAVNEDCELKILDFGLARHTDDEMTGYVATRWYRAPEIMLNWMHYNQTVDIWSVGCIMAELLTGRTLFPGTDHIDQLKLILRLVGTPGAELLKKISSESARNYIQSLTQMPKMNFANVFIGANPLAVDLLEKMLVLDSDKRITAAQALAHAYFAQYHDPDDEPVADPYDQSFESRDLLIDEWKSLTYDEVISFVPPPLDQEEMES
Sequence of Tyrosine-protein kinase Lyn (Homo sapiens) (P07948 2-512 limits assumed): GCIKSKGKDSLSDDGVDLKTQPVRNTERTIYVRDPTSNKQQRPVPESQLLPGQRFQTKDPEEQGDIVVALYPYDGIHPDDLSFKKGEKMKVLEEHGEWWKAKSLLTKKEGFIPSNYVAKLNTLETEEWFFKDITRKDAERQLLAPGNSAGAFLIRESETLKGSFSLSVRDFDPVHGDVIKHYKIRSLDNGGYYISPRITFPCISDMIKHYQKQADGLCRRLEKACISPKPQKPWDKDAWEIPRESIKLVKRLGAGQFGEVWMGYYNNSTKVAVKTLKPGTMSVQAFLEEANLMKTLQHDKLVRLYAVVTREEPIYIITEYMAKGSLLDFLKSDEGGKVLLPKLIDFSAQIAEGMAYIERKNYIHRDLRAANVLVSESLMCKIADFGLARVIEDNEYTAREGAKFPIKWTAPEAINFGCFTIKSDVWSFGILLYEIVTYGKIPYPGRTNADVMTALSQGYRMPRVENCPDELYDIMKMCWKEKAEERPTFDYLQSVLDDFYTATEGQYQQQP
Sequence of Epidermal growth factor receptor (Homo sapiens) (P00533 whole entry): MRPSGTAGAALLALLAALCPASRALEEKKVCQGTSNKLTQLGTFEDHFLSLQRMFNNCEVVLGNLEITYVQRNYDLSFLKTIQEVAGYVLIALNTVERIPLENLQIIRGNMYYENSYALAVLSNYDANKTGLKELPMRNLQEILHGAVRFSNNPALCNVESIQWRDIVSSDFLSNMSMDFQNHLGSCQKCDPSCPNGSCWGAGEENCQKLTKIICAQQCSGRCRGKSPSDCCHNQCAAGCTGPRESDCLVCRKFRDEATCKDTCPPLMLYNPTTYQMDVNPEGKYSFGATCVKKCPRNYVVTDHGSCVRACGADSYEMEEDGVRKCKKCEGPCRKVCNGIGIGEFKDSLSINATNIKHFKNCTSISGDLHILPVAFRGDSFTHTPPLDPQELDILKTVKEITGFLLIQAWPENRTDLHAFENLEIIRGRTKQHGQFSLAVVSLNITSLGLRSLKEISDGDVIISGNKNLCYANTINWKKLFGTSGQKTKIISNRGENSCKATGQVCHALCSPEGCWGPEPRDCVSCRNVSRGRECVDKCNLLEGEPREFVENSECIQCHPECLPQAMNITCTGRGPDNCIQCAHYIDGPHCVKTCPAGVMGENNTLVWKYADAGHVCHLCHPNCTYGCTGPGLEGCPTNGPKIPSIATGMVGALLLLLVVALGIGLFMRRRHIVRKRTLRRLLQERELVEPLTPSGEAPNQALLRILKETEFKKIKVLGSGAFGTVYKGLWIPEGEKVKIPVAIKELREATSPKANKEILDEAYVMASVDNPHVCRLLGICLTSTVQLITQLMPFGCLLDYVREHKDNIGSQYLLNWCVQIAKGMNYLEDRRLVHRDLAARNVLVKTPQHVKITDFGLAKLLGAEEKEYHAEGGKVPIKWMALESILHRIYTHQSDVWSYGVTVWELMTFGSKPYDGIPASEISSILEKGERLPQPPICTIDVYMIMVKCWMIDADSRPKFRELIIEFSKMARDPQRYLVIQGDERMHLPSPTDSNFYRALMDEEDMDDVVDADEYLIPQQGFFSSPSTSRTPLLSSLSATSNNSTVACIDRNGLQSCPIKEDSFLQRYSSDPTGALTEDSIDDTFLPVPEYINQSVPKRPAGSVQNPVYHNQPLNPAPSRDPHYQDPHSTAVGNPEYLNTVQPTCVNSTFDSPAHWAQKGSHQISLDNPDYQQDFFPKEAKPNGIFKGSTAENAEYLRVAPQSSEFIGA
Sequence of Rho-associated protein kinase 2 (Homo sapiens) (O75116 whole entry, looked up): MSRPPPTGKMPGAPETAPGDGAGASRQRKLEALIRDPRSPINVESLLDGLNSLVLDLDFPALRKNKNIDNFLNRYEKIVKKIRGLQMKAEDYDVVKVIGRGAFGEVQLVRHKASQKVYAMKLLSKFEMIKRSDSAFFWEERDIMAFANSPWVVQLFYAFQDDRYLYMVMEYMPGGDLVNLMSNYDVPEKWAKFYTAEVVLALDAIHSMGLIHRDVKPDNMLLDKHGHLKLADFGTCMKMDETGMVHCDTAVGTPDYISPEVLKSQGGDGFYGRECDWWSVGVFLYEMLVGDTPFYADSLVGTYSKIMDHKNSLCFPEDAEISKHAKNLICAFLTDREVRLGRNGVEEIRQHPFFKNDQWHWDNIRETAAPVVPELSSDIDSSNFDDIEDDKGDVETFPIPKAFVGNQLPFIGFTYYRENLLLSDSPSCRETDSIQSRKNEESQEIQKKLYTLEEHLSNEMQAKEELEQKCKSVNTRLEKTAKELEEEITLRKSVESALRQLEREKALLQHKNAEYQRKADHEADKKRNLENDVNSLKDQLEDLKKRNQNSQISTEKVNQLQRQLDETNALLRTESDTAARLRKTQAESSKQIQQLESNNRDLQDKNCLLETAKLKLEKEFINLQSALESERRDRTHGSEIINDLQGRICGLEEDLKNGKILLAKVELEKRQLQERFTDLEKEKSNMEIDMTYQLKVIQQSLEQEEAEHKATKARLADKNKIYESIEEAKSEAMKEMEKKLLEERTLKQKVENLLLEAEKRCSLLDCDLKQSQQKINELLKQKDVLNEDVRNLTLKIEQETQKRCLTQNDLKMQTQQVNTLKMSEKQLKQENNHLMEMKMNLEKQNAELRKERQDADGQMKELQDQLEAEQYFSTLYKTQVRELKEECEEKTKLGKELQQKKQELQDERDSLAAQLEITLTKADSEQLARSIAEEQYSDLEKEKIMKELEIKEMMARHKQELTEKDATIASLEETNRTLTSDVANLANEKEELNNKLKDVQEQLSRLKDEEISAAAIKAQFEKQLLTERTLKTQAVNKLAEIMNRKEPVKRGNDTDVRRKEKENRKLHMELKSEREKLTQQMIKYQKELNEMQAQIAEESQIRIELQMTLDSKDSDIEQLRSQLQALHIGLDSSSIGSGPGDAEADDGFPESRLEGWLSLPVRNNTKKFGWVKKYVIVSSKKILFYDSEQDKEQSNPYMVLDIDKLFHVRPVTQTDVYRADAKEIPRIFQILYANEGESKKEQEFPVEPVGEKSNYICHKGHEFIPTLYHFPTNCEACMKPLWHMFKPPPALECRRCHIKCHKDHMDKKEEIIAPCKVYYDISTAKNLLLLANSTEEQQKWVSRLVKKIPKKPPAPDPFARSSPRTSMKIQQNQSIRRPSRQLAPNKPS
Sequence of Serine/threonine-protein kinase Chk2 (Homo sapiens) (O96017 whole entry): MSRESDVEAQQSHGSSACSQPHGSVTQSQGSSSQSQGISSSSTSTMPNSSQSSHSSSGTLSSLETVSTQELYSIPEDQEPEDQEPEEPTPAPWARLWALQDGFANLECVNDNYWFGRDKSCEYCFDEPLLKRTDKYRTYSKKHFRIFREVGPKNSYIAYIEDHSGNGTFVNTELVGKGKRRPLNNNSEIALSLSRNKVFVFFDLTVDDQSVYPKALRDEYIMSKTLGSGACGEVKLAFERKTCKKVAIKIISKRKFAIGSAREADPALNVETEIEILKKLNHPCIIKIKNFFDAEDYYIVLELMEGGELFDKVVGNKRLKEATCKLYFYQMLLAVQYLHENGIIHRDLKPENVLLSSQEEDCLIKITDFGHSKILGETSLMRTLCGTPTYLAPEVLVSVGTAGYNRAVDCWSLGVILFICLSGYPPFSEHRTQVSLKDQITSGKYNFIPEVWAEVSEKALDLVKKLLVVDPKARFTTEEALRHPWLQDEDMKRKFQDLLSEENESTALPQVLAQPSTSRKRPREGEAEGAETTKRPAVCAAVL
Sequence of Tyrosine-protein kinase Lck (Homo sapiens) (P06239 2-509 limits assumed): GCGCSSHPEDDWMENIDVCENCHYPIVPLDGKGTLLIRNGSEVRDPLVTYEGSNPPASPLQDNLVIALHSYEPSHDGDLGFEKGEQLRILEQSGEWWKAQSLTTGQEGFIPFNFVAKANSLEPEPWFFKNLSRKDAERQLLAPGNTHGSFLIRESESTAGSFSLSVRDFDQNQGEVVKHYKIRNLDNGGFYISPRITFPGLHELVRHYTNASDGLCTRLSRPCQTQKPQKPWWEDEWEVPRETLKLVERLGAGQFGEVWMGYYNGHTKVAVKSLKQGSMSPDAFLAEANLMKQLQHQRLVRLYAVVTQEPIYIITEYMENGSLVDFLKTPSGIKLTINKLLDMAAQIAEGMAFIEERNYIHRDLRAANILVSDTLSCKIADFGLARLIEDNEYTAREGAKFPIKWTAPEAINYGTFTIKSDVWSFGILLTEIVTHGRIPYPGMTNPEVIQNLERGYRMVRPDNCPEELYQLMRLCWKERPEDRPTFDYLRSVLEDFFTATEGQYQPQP

`CN(C)CC(C)(C)CNC(=O)[C@@H]1CCCN1c1nccc(Nc2ccccc2)n1`: the inhibition (in general, the change of the read-out against control, counted positive when it falls) in assay [1] was found to be 0%; in [2] it was 0%; in [3], 5%; in assay [4] it was 0%; in assay [5], 0%; in assay [6], 0%. Also, the inhibition in [7] was found to be 13%; in assay [8], 0%; in assay [9], 0%; in assay [10], 0%.

`O=C(NCc1cccnc1)c1cccc(-c2ccc(Nc3ccc4ncsc4c3)nn2)c1`: the inhibition in assay [1] is 55%; in [2], 41%; in assay [3], 52%; in assay [4], 93%; in [5] it was 42%; in assay [6], 0%. Besides, the inhibition in assay [7] is 48%; in assay [8] it was 27%; in assay [9], 28%; in assay [10] it was 98%.

Take `COc1ccc(NC(=O)Cc2ccc(Nc3cc(N(C)c4cccc(C)c4)ncn3)cc2)cn1`: the inhibition in assay [1] worked out at 4%; in assay [2] it was 4%; in assay [3], 0%; in assay [4] it was 0%; in assay [5] it was 0%; in [6], 2%. Moreover, the inhibition in assay [7] was found to be 18%; in assay [8], 62%; in assay [9] it was 1%; in assay [10], 11%.

`Nc1nc(N2CCOCC2)cc(N2CCC(C(=O)NCCc3ccc(O)cc3)CC2)n1`: the inhibition is 4% in assay [1]; 0% in [2]; 4% in assay [3]; 0% in assay [4]; 0% in assay [5]; 8% in assay [6]. Further, the inhibition in assay [7] came out at 5%; in [8], 0%; in [9], 0%; in assay [10], 0%.

For the compound `O=C(NC1Cc2ccccc2C1)c1cccc(Nc2ccnc(N3CCN(c4ccccc4)CC3)n2)c1`, the inhibition in [1] was found to be 0%; in assay [2], 0%; in assay [3] it was 1%; in assay [4], 1%; in assay [5], 0%; in assay [6], 1%. Also, the inhibition in assay [7] is 4%; in assay [8], 0%; in [9], 1%; in [10] it was 0%.

As for `Clc1ccc2sc(CN3CCN(c4ncnc5c4CN(Cc4ccccc4)CC5)CC3)cc2c1`, the inhibition in [1] was found to be 3%; in assay [2], 0%; in assay [3], 10%; in [4], 0%; in assay [5] it was 0%; in assay [6], 10%. The inhibition worked out at 17% in [7], 0% in assay [8], 0% in [9] and 0% in assay [10].

`Cc1cccc(N(C)c2cc(Nc3cccc(C(=O)N(CC(C)C)CC(C)C)c3)ncn2)c1`: the inhibition in [1], in assay [2], in [3], in assay [4], in assay [5] and in [6] was 0% in each case. In addition, the inhibition came to 2% in assay [7], 84% in [8], 0% in assay [9] and 0% in assay [10].

In the case of `Cc1cccc(N(C)c2cc(N3CCN(CC(=O)Nc4nc(-c5ccccc5)cs4)CC3)ncn2)c1`, the inhibition in assay [1] stood at 0%; in [2], 0%; in assay [3], 9%; in assay [4], 0%; in assay [5], 0%; in [6] it was 0%. For the same compound, the inhibition stood at 2% in assay [7], 0% in [8], 0% in assay [9] and 0% in assay [10].

Consider `Cc1cccc(Oc2ccnc(N3CCN(C(=O)c4c(C)noc4C)CC3)n2)c1`, for which the inhibition came out at 13% in assay [1]; 0% in assay [2]; 3% in [3]; 0% in assay [4]; 0% in assay [5]; 0% in assay [6]. For the same compound, the inhibition in [7] was determined as 0%; in [8] it was 0%; in [9], 3%; in assay [10], 0%.

On to `O=C(COc1ccccc1)N1CCN(c2nccc(Nc3ccc4ncsc4c3)n2)CC1`, for which the inhibition in assay [1] stood at 34%; in assay [2], 5%; in assay [3], 10%; in [4], 7%; in assay [5], 22%; in [6], 7%. Besides, the inhibition in assay [7] worked out at 12%; in [8], 81%; in assay [9] it was 6%; in assay [10], 0%.

`Cc1ccc(CN2CCN(c3nccc(C(C#N)c4ccccn4)n3)CC2)cc1` (stereo not given): the inhibition in [1] was 2%; in assay [2], 10%; in assay [3], 7%; in [4], 0%; in assay [5], 0%; in [6], 2%. Further, the inhibition is 3% in assay [7], 0% in assay [8], 0% in [9] and 0% in [10].

For `CC(=O)CCCCC(=O)N1CCN(c2nccc(Oc3cccc(C)c3)n2)CC1`, the inhibition in assay [1] is 8%; in [2] it was 0%; in assay [3], 4%; in assay [4] it was 0%; in assay [5] it was 0%; in assay [6] it was 10%. Moreover, the inhibition is 3% in assay [7], 0% in assay [8], 0% in assay [9] and 0% in [10].

For the compound `Nc1nc(Nc2ccc3ncsc3c2)cc(N2CCC[C@H]2C(=O)N[C@@H](CO)c2ccccc2)n1`, the inhibition in assay [1] was 0%; in assay [2] it was 6%; in [3], 4%; in [4] it was 2%; in assay [5] it was 0%; in assay [6], 7%. Besides, the inhibition in assay [7] is 0%; in assay [8], 2%; in assay [9], 2%; in assay [10], 0%.

In the case of `COc1ccc(-c2noc(CN3CCN(c4cc(Nc5cccc(O)c5)ncn4)CC3)n2)cc1`, the inhibition in assay [1] was determined as 0%; in assay [2] it was 9%; in assay [3] it was 2%; in [4] it was 0%; in assay [5], 0%; in assay [6] it was 1%. Also, the inhibition turned out to be 3% in assay [7], 17% in [8], 0% in assay [9] and 0% in [10].

Turning to `COc1cccc(Nc2cc(N3CCC[C@H]3C(=O)NCCc3ccc(O)cc3)nc(N)n2)c1`, the inhibition came out at 1% in [1]; 0% in assay [2]; 4% in [3]; 0% in [4]; 0% in assay [5]; 8% in [6]. The inhibition is 6% in assay [7], 0% in assay [8], 0% in [9] and 0% in assay [10].
